Assay results published in ChEMBL document CHEMBL1126811, “Fluorinated and iodinated dopamine agents: D2 imaging agents for PET and SPECT” (J Med Chem, 1993).

Assays:
[1] = test system: Rattus norvegicus; test: Biodistribution of radioligand [125I]FIDA1 in muscle of rat after 2 minutes after an intravenous injection is given (average of 3 rats); format: ADME, organism-based, Muscle tissue; settings: in vivo
How it was run: (§1)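 Male Sprague–Dawley rats (225–300 g) were given 0.2 mL saline containing the radioiodinated ligand (8–10 μCi) into the femoral vein under ether anesthesia. They were killed at set times by cardiac excision. Organs were weighed and γ-counted against diluted aliquots of the injected dose and expressed as % dose/organ. Blood and muscle were taken as 7% and 40% of body weight. Three rats were used per point.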

[2] = test system: Rattus norvegicus; test: Biodistribution of radioligand [125I]FIDA1 in muscle of rat after 60 minutes after an intravenous injection is given (average of 3 rats); format: ADME, organism-based, Muscle tissue; settings: in vivo, 1 h; how it was run: as §1
[3] = test system: Rattus norvegicus; test: Biodistribution of radioligand [125I]FIDA1 in skin of rat after 120 minutes after an intravenous injection is given (average of 3 rats); format: ADME, organism-based, Zone of skin; settings: in vivo, 2 h; how it was run: as §1
[4] = test system: Rattus norvegicus; test: Uptake of radioligand [125I]FIDA1 by cerebellum in rat after 120 minutes after an intravenous injection is given (average of 3 rats); format: ADME, organism-based; settings: in vivo, 2 h
How it was run: (§2)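 Male Sprague–Dawley rats (225–300 g) under ether anesthesia received radioiodinated tracer (8–10 μCi in 0.2 mL saline) into the femoral vein. They were killed by cardiac excision at set times. Cortex, striatum, hippocampus and cerebellum were dissected, weighed and gamma-counted. Results are % dose/gram against diluted injected dose.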

[5] = test system: Rattus norvegicus; test: Uptake of radioligand [125I]FIDA1 by cerebellum in rat after 2 minutes after an intravenous injection is given (average of 3 rats); format: ADME, organism-based; settings: in vivo; how it was run: as §2
[6] = test system: Rattus norvegicus; test: Uptake of radioligand [125I]-FIDA1 by cortex in rat after 120 minutes after an intravenous injection is given (average of 3 rats); format: ADME, organism-based; settings: in vivo, 2 h; how it was run: as §2
[7] = test system: Rattus norvegicus; test: Uptake of radioligand [125I]FIDA1 by cortex in rat after 2 minutes after an intravenous injection is given (average of 3 rats); format: ADME, organism-based; settings: in vivo; how it was run: as §2
[8] = test system: Rattus norvegicus; test: Uptake of radioligand [125I]FIDA1 by cortex in rat after 60 minutes after an intravenous injection is given (average of 3 rats); format: ADME, organism-based; settings: in vivo, 1 h; how it was run: as §2
[9] = test system: Rattus norvegicus; test: Uptake of radioligand [125I]FIDA1 by striatum in rat after 120 minutes after an intravenous injection is given (average of 3 rats); format: ADME, organism-based; settings: in vivo, 2 h; how it was run: as §2
[10] = test system: Rattus norvegicus; test: Uptake of radioligand [125I]FIDA1 by striatum in rat after 2 minutes after an intravenous injection is given (average of 3 rats); format: ADME, organism-based; settings: in vivo; how it was run: as §2
[11] = test system: Rattus norvegicus; test: Uptake of radioligand [125I]FIDA1 by striatum in rat after 60 minutes after an intravenous injection is given (average of 3 rats); format: ADME, organism-based; settings: in vivo, 1 h; how it was run: as §2
[12] = test system: Rattus norvegicus; test: Biodistribution of radioligand [125I]FIDA1 in blood of rat after 2 minutes after an intravenous injection is given (average of 3 rats); format: ADME, organism-based; settings: in vivo; how it was run: as §1
[13] = test system: Rattus norvegicus; test: Biodistribution of radioligand [125I]FIDA1 in blood of rat after 30 minutes after an intravenous injection is given (average of 3 rats); format: ADME, organism-based; settings: in vivo, 0.5 h; how it was run: as §1
[14] = test system: Rattus norvegicus; test: Biodistribution of radioligand [125I]FIDA1 in blood of rat after 60 minutes after an intravenous injection is given (average of 3 rats); format: ADME, organism-based; settings: in vivo, 1 h; how it was run: as §1
[15] = test system: Rattus norvegicus; test: Biodistribution of radioligand [125I]FIDA1 in brain of rat after 120 minutes after an intravenous injection is given (average of 3 rats); format: ADME, organism-based; settings: in vivo, 2 h; how it was run: as §1
[16] = test system: Rattus norvegicus; test: Biodistribution of radioligand [125I]FIDA1 in brain of rat after 2 minutes after an intravenous injection is given (average of 3 rats); format: ADME, organism-based; settings: in vivo; how it was run: as §1
[17] = species: Rattus norvegicus; test: Dissociation constant was determined; format: ADME, organism-based
How it was run: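 Rat striatal membrane homogenate (40–60 μg protein) incubated with 125I-labeled ligand ± competitors in 0.2 mL assay buffer, 15 min at 37 °C with stirring. Filtered on protamine-pretreated (0.2%) GF/B filters, washed with cold 50 mM Tris-HCl pH 7.4, gamma-counted. Nonspecific binding defined with 10 μM (+)-butaclamol. Scatchard and competition data fitted by iterative nonlinear least squares.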

[18] = test system: Rattus norvegicus; test: Biodistribution of radioligand [125I]FIDA1 in brain of rat after 60 minutes after an intravenous injection is given (average of 3 rats); format: ADME, organism-based; settings: in vivo, 1 h; how it was run: as §1
[19] = test system: Rattus norvegicus; test: Biodistribution of radioligand [125I]FIDA1 in thyroid of rat after 120 minutes after an intravenous injection is given (average of 3 rats); format: ADME, organism-based, Thyroid gland; settings: in vivo, 2 h; how it was run: as §1
[20] = test system: Rattus norvegicus; test: Biodistribution of radioligand [125I]FIDA1 in thyroid of rat after 2 minutes after an intravenous injection is given (average of 3 rats); format: ADME, organism-based, Thyroid gland; settings: in vivo; how it was run: as §1
[21] = test system: Rattus norvegicus; test: Biodistribution of radioligand [125I]FIDA1 in kidney of rat after 30 minutes after an intravenous injection is given (average of 3 rats); format: ADME, organism-based; settings: in vivo, 0.5 h; how it was run: as §1
[22] = test system: Rattus norvegicus; test: Biodistribution of radioligand [125I]FIDA1 in kidney of rat after 60 minutes after an intravenous injection is given (average of 3 rats); format: ADME, organism-based; settings: in vivo, 1 h; how it was run: as §1
[23] = test system: Rattus norvegicus; test: Biodistribution of radioligand [125I]FIDA1 in liver of rat after 120 minutes after an intravenous injection is given (average of 3 rats); format: ADME, organism-based; settings: in vivo, 2 h; how it was run: as §1
[24] = test system: Rattus norvegicus; test: Biodistribution of radioligand [125I]-FIDA1 in liver of rat after 2 minutes after an intravenous injection is given (average of 3 rats); format: ADME, organism-based; settings: in vivo; how it was run: as §1
[25] = test system: Rattus norvegicus; test: Biodistribution of radioligand [125I]-FIDA1 in heart of rat after 120 minutes after an intravenous injection is given (average of 3 rats); format: ADME, organism-based; settings: in vivo, 2 h; how it was run: as §1
[26] = test system: Rattus norvegicus; test: Biodistribution of radioligand [125I]FIDA1 in heart of rat after 2 minutes after an intravenous injection is given (average of 3 rats); format: ADME, organism-based; settings: in vivo; how it was run: as §1
[27] = test system: Rattus norvegicus; test: Biodistribution of radioligand [125I]FIDA1 in heart of rat after 60 minutes after an intravenous injection is given (average of 3 rats); format: ADME, organism-based; settings: in vivo, 1 h; how it was run: as §1
[28] = test system: Rattus norvegicus; test: Biodistribution of radioligand [125I]FIDA1 in kidney of rat after 120 minutes after an intravenous injection is given (average of 3 rats); format: ADME, organism-based; settings: in vivo, 2 h; how it was run: as §1
[29] = test system: Rattus norvegicus; test: Biodistribution of radioligand [125I]-FIDA1 in kidney of rat after 2 minutes after an intravenous injection is given (average of 3 rats); format: ADME, organism-based; settings: in vivo; how it was run: as §1
[30] = test system: Rattus norvegicus; test: Biodistribution of radioligand [125I]FIDA1 in thyroid of rat after 60 minutes after an intravenous injection is given (average of 3 rats); format: ADME, organism-based, Thyroid gland; settings: in vivo, 1 h; how it was run: as §1
[31] = test system: Rattus norvegicus; test: Biodistribution of radioligand [125I]FIDA1 in lung of rat after 120 minutes after an intravenous injection is given (average of 3 rats); format: ADME, organism-based; settings: in vivo, 2 h; how it was run: as §1
[32] = test system: Rattus norvegicus; test: Biodistribution of radioligand [125I]FIDA1 in lung of rat after 60 minutes after an intravenous injection is given (average of 3 rats); format: ADME, organism-based; settings: in vivo, 1 h; how it was run: as §1
[33] = test system: Rattus norvegicus; test: Biodistribution of radioligand [125I]FIDA1 in skin of rat after 60 minutes after an intravenous injection is given (average of 3 rats); format: ADME, organism-based, Zone of skin; settings: in vivo, 1 h; how it was run: as §1
[34] = test system: Rattus norvegicus; test: Biodistribution of radioligand [125I]FIDA1 in spleen of rat after 120 minutes after an intravenous injection is given (average of 3 rats); format: ADME, organism-based; settings: in vivo, 2 h; how it was run: as §1
[35] = test system: Rattus norvegicus; test: Biodistribution of radioligand [125I]FIDA1 in spleen of rat after 2 minutes after an intravenous injection is given (average of 3 rats); format: ADME, organism-based; settings: in vivo; how it was run: as §1
[36] = test system: Rattus norvegicus; test: Biodistribution of radioligand [125I]FIDA1 in spleen of rat after 60 minutes after an intravenous injection is given (average of 3 rats); format: ADME, organism-based; settings: in vivo, 1 h; how it was run: as §1
[37] = test system: Rattus norvegicus; test: Uptake of radioligand [125I]FIDA1 by cerebellum in rat after 60 minutes after an intravenous injection is given (average of 3 rats); format: ADME, organism-based; settings: in vivo, 1 h; how it was run: as §2

| SMILES | Dose/organ [1] | Dose/organ [2] | Dose/organ [3] | Dose/g [4] | Dose/g [5] | Dose/g [6] | Dose/g [7] | Dose/g [8] | Dose/g [9] | Dose/g [10] | Dose/g [11] | Dose/organ [12] | Dose/organ [13] | Dose/organ [14] | Dose/organ [15] | Dose/organ [16] | Kd [17] | Dose/organ [18] | Dose/organ [19] | Dose/organ [20] | also measured |
| --- | --- | --- | --- | --- | --- | --- | --- | --- | --- | --- | --- | --- | --- | --- | --- | --- | --- | --- | --- | --- | --- |
| COc1cc(I)cc(C(=O)NC[C@@H]2CCCN2Cc2ccc(F)cc2)c1OC | 11.14% | 4.21% | 5.75% | 0.01% | 0.49% | 0.01% | 0.63% | 0.04% | 0.23% | 0.59% | 0.37% | 2.08% | 0.87% | 0.64% | 0.05% | 0.98% | 0.02 nM | 0.1% | 0.03% | 0.07% | Dose/organ [21]: 2.96%; Dose/organ [22]: 1.38%; Dose/organ [23]: 5.71%; Dose/organ [24]: 19.41%; Dose/organ [25]: 0.03%; Dose/organ [26]: 1.38%; Dose/organ [27]: 0.06%; Dose/organ [28]: 0.42%; Dose/organ [29]: 6.77%; Dose/organ [30]: 0.03%; Dose/organ [31]: 0.15%; Dose/organ [32]: 0.32%; Dose/organ [33]: 8.56%; Dose/organ [34]: 0.05%; Dose/organ [35]: 1.19%; Dose/organ [36]: 0.14%; Dose/g [37]: 0.03% |
| CCN1CCC[C@H]1CNC(=O)c1cc(I)cc(OC)c1OCCF | 11.83% | 1.96% | 0.75% | 0.0016% | 0.16% | 0.0014% | 0.25% | 0.013% | 0.095% | 0.3% | 0.175% | 3.76% | 1.91% | 0.78% | 0.02% | 0.41% | 0.13 nM | 0.05% | 0.03% | 0.07% | Dose/organ [21]: 1.42%; Dose/organ [22]: 0.39%; Dose/organ [23]: 2.24%; Dose/organ [24]: 20.46%; Dose/organ [25]: 0.01%; Dose/organ [26]: 0.81%; Dose/organ [27]: 0.03%; Dose/organ [28]: 0.11%; Dose/organ [29]: 6.18%; Dose/organ [30]: 0.04%; Dose/organ [31]: 0.04%; Dose/organ [32]: 0.14%; Dose/organ [33]: 1.76%; Dose/organ [34]: 0.01%; Dose/organ [35]: 0.7%; Dose/organ [36]: 0.05%; Dose/g [37]: 0.006% |
